In ChEMBL document CHEMBL3868617, “Synthesis, COX-1/2 inhibition activities and molecular docking study of isothiazolopyridine derivatives” (Bioorg Med Chem, 2017):

Experiments:
[1] = biological target: T1, Prostaglandin G/H synthase 2 (Homo sapiens, UniProt P35354); assay: Inhibition of COX-2 (unknown origin) using arachidonic acid as substrate preincubated for 2 mins followed by substrate addition in presence of TMPD by spectrophotometric analysis relative to control
T1 sequence (P35354 whole entry): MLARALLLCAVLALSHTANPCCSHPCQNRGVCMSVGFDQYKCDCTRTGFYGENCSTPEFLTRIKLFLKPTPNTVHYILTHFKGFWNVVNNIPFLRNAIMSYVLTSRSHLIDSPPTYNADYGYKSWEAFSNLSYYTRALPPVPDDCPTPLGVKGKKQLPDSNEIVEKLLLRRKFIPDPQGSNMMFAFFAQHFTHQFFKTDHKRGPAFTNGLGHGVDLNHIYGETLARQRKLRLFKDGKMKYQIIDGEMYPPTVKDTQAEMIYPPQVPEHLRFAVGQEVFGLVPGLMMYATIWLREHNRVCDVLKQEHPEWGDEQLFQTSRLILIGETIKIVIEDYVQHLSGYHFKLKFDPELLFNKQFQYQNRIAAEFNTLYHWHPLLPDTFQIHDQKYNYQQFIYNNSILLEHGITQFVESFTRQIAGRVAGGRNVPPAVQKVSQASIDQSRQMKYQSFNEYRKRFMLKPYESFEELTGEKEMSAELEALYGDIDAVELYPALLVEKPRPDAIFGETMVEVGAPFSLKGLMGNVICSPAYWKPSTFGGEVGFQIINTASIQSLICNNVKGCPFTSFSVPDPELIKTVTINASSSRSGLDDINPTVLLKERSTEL

[2] = biological target: T2, Prostaglandin G/H synthase 1 (Homo sapiens, UniProt P23219); assay: Inhibition of COX-1 (unknown origin) using arachidonic acid as substrate preincubated for 2 mins followed by substrate addition in presence of TMPD by spectrophotometric analysis
T2 sequence (P23219 whole entry): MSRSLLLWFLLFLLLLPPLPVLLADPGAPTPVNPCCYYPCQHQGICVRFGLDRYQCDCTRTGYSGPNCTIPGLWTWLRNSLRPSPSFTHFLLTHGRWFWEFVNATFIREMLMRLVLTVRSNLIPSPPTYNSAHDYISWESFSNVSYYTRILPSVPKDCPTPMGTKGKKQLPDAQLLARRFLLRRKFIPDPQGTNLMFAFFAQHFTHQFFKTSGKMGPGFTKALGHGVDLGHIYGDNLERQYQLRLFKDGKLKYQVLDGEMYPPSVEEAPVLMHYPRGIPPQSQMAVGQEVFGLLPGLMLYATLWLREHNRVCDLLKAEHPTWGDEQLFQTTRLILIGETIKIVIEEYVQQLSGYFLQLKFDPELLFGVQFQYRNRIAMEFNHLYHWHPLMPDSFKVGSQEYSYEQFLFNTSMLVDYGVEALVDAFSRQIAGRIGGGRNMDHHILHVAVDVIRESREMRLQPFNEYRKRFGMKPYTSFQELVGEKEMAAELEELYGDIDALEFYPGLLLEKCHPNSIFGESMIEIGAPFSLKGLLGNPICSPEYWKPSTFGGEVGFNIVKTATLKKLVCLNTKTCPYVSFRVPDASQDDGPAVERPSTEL
Method in brief: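 COX-1 with heme in 0.1 M Tris-HCl pH 8.0; arachidonic acid starts the reaction and the TMPD oxidation rate is read at 590 nm over 2 min.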

[3] = biological target: T2, Prostaglandin G/H synthase 1; assay: Inhibition of COX-1 (unknown origin) using arachidonic acid as substrate preincubated for 10 mins followed by substrate addition in presence of TMPD by spectrophotometric analysis relative to control
Method in brief: (§1)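 COX-1 in 0.1 M Tris-HCl pH 8.0 with heme; colorimetric read of TMPD oxidation at 590 nm after arachidonic acid starts the reaction. Activity is taken at 10 min of incubation with compound and given as E/E0 against enzyme with solvent only (methanol, ethanol or DMSO). Triplicates; paired t test.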

Mus musculus = assay: Antinociceptive activity in Swiss albino mouse assessed as reduction in phenylbenzoquinone-induced abdominal constrictions at 1.8 to 7.8 mg/kg, ip pretreated for 25 mins followed by phenylbenzoquinone treatment measured after 5 mins by writhing test; format: functional, Abdomen; design: scale not given: the % may be the effect or the level left
[4] = biological target: T2, Prostaglandin G/H synthase 1; assay: Increase in COX-1 (unknown origin) enzyme activity using arachidonic acid as substrate preincubated for 10 mins followed by substrate addition in presence of TMPD by spectrophotometric analysis relative to control; method in brief: as §1

| SMILES | IC50 ([1]; read-out: IC50) | IC50 ([2]; read-out: IC50) | IC50 ([1]; read-out: pIC50 (converted)) | inhibition [3] | inhibition [2] | IC50 ([2]; read-out: pIC50 (converted)) | Activity [4] | Activity (Mus musculus) |
| --- | --- | --- | --- | --- | --- | --- | --- | --- |
| Cc1cc(C)c2c(=O)n(CCCC(=O)N3CCN(c4ccccc4)CC3)sc2n1 | 459 µM | 349 µM | – | – | – | – | – | – |
| Cc1cc(C)c2c(OCCCC(=O)O)nsc2n1 | 269 µM | 248 µM | 245 µM | – | 25 to 40% | – | – | – |
| Cc1cc(C)c2c(OCCCC(=O)N3CCN(c4cccc(Cl)c4)CC3)nsc2n1 | – | 818 µM | 4570 µM | – | – | 380 µM | – | – |
| CN1C(C(=O)Nc2ccccn2)=C(O)c2ccccc2S1(=O)=O | – | – | – | – | – | – | 11% | – |
| Cc1cc(C)c2c(=O)n(CCCC(=O)N3CCN(c4cccc(Cl)c4)CC3)sc2n1 | – | 722 µM | – | – | – | – | – | – |
| Cc1cc(C)c2c(=O)n(CN3CCN(C4CCCCC4)CC3)sc2n1 | 359 µM | – | – | – | – | 372 to 661 µM | 3 to 7% | >50% |
| Cc1cc(C)c2c(=O)n(CC(=O)N3CCN(c4cccc(Cl)c4)CC3)sc2n1 | 605 µM | 375 µM | – | – | – | – | – | – |
| Cc1cc(C)c2c(OCCCC(=O)N3CCN(c4ccccc4)CC3)nsc2n1 | – | – | – | – | – | 1550 µM | 3 to 7% | – |
| O=C(CCn1sc2ccccc2c1=O)N1CCN(c2cccc(Cl)c2)CC1 | 130 µM | 331 µM | – | – | – | 302 µM | – | – |
| COc1cc2c(cc1OC)CN(C(=O)CCn1sc3nc(C)cc(C)c3c1=O)CC2 | 303 µM | 497 µM | 288 µM | – | – | – | – | – |
| Cc1cc(C)c2c(=O)n(CCCN3CCN(c4cccc(Cl)c4)CC3)sc2n1 | – | 816 µM | – | – | – | 513 to 525 µM | – | >50% |

The remaining compounds from weak to strong by IC50 ([2]; read-out: IC50), led by results:

| IC50 ([1]; read-out: IC50) | IC50 ([2]; read-out: IC50) | IC50 ([1]; read-out: pIC50 (converted)) | inhibition [3] | inhibition [2] | IC50 ([2]; read-out: pIC50 (converted)) | Activity [4] | SMILES | Activity (Mus musculus) |
| --- | --- | --- | --- | --- | --- | --- | --- | --- |
| 388 µM | 242 µM | – | – | – | – | – | Cc1cc(C)c2c(=O)n(CCC(=O)N3CCN(c4cccc(Cl)c4)CC3)sc2n1 | – |
| 302 µM | 235 µM | – | – | 25 to 40% | – | – | Cc1cc(C)c2c(=O)n(CCCC(=O)O)sc2n1 | – |
| 327 µM | 229 µM | – | – | 25 to 40% | – | – | Cc1cc(C)c2c(OC(C)C(=O)O)nsc2n1 (stereo unspecified) | – |
| 494 µM | 219 µM | 5250 µM | 18 to 30% | – | – | – | Cc1cc(C)c2c(=O)n(CN(C)CCNc3ccccc3)sc2n1 | >50% |
| 368 µM | 207 µM | – | 18 to 30% | 25 to 40% | – | – | Cc1cc(C)c2c(=O)n(CCC(=O)N3CCN(c4ccccc4)CC3)sc2n1 | – |
| – | 156 µM | 1260 µM | 18 to 30% | 25 to 40% | 141 µM | – | Cc1cc(C)c2c(=O)n(CN3CCN(c4ccccc4F)CC3)sc2n1 | >50% |
| 344 µM | 154 µM | – | 18 to 30% | 25 to 40% | 138 µM | – | CCC(C(=O)N1CCN(c2ccccc2)CC1)n1sc2nc(C)cc(C)c2c1=O (stereo unspecified) | – |
